# Calls of active or inactive are those of the source. The calls are words filed in the database; no cut-off is given here.
# Columns and labels:
# Escherichia coli [1] = experiment: Antibacterial activity against Escherichia coli ATCC 35210 after 24 hr by microdilution test; format: functional; details: ATCC 35210, 24 h
# In short: (§1)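 Broth microdilution in LB medium, about 1.0×10^4 cfu per well; compounds from 1 mg/ml stocks in 5% DMSO. Incubated 24 h. MIC is the lowest concentration with no visible growth under a binocular microscope. Run in duplicate, repeated three times.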
# Bacillus cereus [2] = experiment: Antibacterial activity against Bacillus cereus clinical isolate after 24 hr by microdilution test; format: functional; in short: as §1
# [3] = biological target: T1, Prostaglandin G/H synthase 1 (Ovis aries, UniProt P05979); experiment: (§2) Inhibition of ovine COX1 assessed as inhibition of PGF2a production by enzyme immunoassay
# T1 sequence (P05979 whole entry): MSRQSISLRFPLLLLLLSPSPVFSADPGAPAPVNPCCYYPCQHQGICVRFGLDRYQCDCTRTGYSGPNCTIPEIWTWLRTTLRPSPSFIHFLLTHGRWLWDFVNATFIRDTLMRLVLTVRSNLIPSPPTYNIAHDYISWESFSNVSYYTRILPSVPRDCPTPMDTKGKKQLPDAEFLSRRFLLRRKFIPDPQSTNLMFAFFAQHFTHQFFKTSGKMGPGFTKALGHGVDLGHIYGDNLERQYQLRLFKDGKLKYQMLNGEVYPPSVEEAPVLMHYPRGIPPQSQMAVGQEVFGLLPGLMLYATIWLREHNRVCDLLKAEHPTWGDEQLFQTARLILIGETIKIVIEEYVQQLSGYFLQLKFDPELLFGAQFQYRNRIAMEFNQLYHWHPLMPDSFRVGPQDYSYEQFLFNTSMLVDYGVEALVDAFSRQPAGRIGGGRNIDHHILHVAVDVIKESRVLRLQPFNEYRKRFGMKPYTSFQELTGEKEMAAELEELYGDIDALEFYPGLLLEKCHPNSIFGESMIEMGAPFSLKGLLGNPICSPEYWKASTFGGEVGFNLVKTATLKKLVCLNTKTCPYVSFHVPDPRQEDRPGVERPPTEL
# In short: (§3)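 Ovine COX-1 from a commercial screening kit, tested with 0.1 µM arachidonic acid, which is below the saturating level. COX-derived PGH2 is reduced by SnCl2 to PGF2a, quantified by enzyme immunoassay with a broad prostaglandin antibody. At least triplicate.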
# [4] = biological target: T2, Prostaglandin G/H synthase 1 (Ovis aries) (UniProt P05979); experiment: as §2; parameters: concentration or dose not given beside the values; details: concentration not given here; in short: as §3
# T2 sequence (whole entry): T1 sequence (P05979 whole entry)
# Penicillium ochrochloron [5] = experiment: Fungicidal activity against Penicillium ochrochloron ATCC 9112 after 72 hrs by serial subcultivation method; format: functional; details: ATCC 9112, 72 h
# Staphylococcus aureus [6] = experiment: Antibacterial activity against Staphylococcus aureus ATCC 6538 after 24 hr by microdilution test; format: functional; details: ATCC 6538, 24 h; in short: as §1
# Pseudomonas aeruginosa [7] = experiment: Antibacterial activity against Pseudomonas aeruginosa ATCC 27853 after 24 hr by microdilution test; format: functional; details: ATCC 27853, 24 h; in short: as §1
# [8] = (§4) Inhibition of soybean lipoxygenase assessed as inhibition of sodium linolate conversion to 13-hydroperoxylinoleic acid after 4 mins by spectrophotometry; parameters: species or system Glycine max; details: read-out: IC50
# Glycine max = experiment: as §4
# Micrococcus flavus [9] = experiment: Bactericidal activity against Micrococcus flavus ATCC 10240 after 72 hrs by serial subcultivation method; format: functional; details: ATCC 10240, 72 h
# Mus musculus [10] = experiment: Acute toxicity in AKR mouse up to 0.5 mmol/kg, ip; format: organism-based; details: in vivo
# Bacillus cereus [11] = experiment: Bactericidal activity against Bacillus cereus clinical isolate after 72 hrs by serial subcultivation method; format: functional
# Mus musculus [12] = experiment: Antiinflammatory activity in AKR mouse assessed as inhibition of carrageenan-induced paw edema at 0.01 mmol/kg, ip measured after 3.5 hrs of carrageenan-challenge; format: functional
# In short: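 AKR mice of both sexes (pregnant females excluded), 6-10 per group, fasted during the experiment. Edema induced by intradermal 0.05 mL of 2% carrageenin into the right hind paw. Compound given at 0.01 mmol/kg ip, suspended in water with Tween-80, at the same time as carrageenin.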
# Escherichia coli [13] = experiment: Bactericidal activity against Escherichia coli ATCC 35210 after 72 hrs by serial subcultivation method; format: functional; details: ATCC 35210, 72 h
# Micrococcus flavus [14] = experiment: Antibacterial activity against Micrococcus flavus ATCC 10240 after 24 hr by microdilution test; format: functional; details: ATCC 10240, 24 h; in short: as §1
# Pseudomonas aeruginosa [15] = experiment: Bactericidal activity against Pseudomonas aeruginosa ATCC 27853 after 72 hrs by serial subcultivation method; format: functional; details: ATCC 27853, 72 h
# Listeria monocytogenes [16] = experiment: Antibacterial activity against Listeria monocytogenes NCTC 7973 after 24 hr by microdilution test; format: functional; details: NCTC 7973, 24 h; in short: as §1
# Aspergillus flavus [17] = experiment: Antifungal activity against Aspergillus flavus ATCC 9643 after 72 hrs by serial dilution technique; format: functional; details: ATCC 9643, 72 h
# In short: (§5)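 Serial dilution in malt broth; compounds from 1 mg/ml stocks in 5% DMSO; 72 h at 28 °C. MIC is the lowest concentration with no visible growth under a binocular microscope. Run in duplicate, repeated three times.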
# Trichoderma viride [18] = experiment: Fungicidal activity against Trichoderma viride IAM 5061 after 72 hrs by serial subcultivation method; format: functional; details: IAM 5061, 72 h
# Listeria monocytogenes [19] = experiment: Bactericidal activity against Listeria monocytogenes NCTC 7973 after 72 hrs by serial subcultivation method; format: functional; details: NCTC 7973, 72 h
# Trichoderma viride [20] = experiment: Antifungal activity against Trichoderma viride IAM 5061 after 72 hrs by serial dilution technique; format: functional; details: IAM 5061, 72 h; in short: as §5
# Staphylococcus aureus [21] = experiment: Bactericidal activity against Staphylococcus aureus ATCC 6538 after 72 hrs by serial subcultivation method; format: functional; details: ATCC 6538, 72 h
# Aspergillus niger [22] = experiment: Fungicidal activity against Aspergillus niger ATCC 6275 after 72 hrs by serial subcultivation method; format: functional; details: ATCC 6275, 72 h
# Aspergillus fumigatus [23] = experiment: Fungicidal activity against Aspergillus fumigatus after 72 hrs by serial subcultivation method; format: functional
# Aspergillus fumigatus [24] = experiment: Antifungal activity against Aspergillus fumigatus after 72 hrs by serial dilution technique; format: functional; in short: as §5
# Talaromyces funiculosus [25] = experiment: Fungicidal activity against Penicillium funiculosum ATCC 36839 after 72 hrs by serial subcultivation method; format: functional; details: ATCC 36839, 72 h
# Penicillium ochrochloron [26] = experiment: Antifungal activity against Penicillium ochrochloron ATCC 9112 after 72 hrs by serial dilution technique; format: functional; details: ATCC 9112, 72 h; in short: as §5
# Aspergillus flavus [27] = experiment: Fungicidal activity against Aspergillus flavus ATCC 9643 after 72 hrs by serial subcultivation method; format: functional; details: ATCC 9643, 72 h
# Talaromyces funiculosus [28] = experiment: Antifungal activity against Penicillium funiculosum ATCC 36839 after 72 hrs by serial dilution technique; format: functional; details: ATCC 36839, 72 h; in short: as §5
# Aspergillus niger [29] = experiment: Antifungal activity against Aspergillus niger ATCC 6275 after 72 hrs by serial dilution technique; format: functional; details: ATCC 6275, 72 h; in short: as §5
SMILES,MIC (Escherichia coli [1]),MIC (Bacillus cereus [2]),IC50 [3],inhibition [4],MFC (Penicillium ochrochloron [5]),MIC (Staphylococcus aureus [6]),MIC (Pseudomonas aeruginosa [7]),IC50 [8],inhibition (Glycine max),MBC (Micrococcus flavus [9]),Activity (Mus musculus [10]),MBC (Bacillus cereus [11]),inhibition in vivo at 10 µmol/kg (Mus musculus [12]),MBC (Escherichia coli [13]),MIC (Micrococcus flavus [14]),MBC (Pseudomonas aeruginosa [15]),MIC (Listeria monocytogenes [16]),MIC (Aspergillus flavus [17]),MFC (Trichoderma viride [18]),MBC (Listeria monocytogenes [19]),other results
O=C1N/C(=N\c2nccs2)S/C1=C\c1c(Cl)cccc1Cl,28.1 µM,21.1 µM,78 µM,100%,56.2 µM,28.1 µM,21.1 µM,137 µM,43%,84.2 µM,Non-toxic,28.1 µM,58.5%,56.2 µM,56.2 µM,28.1 µM,56.2 µM,56.2 µM,28.1 µM,84.2 µM,MIC (Trichoderma viride [20]): 21.1 µM; MBC (Staphylococcus aureus [21]): 56.2 µM; MFC (Aspergillus niger [22]): 70.2 µM; MFC (Aspergillus fumigatus [23]): 70.2 µM; MIC (Aspergillus fumigatus [24]): 56.2 µM; MFC (Talaromyces funiculosus [25]): 70.2 µM; MIC (Penicillium ochrochloron [26]): 28.1 µM; MFC (Aspergillus flavus [27]): 70.2 µM; MIC (Talaromyces funiculosus [28]): 28.1 µM; MIC (Aspergillus niger [29]): 56.2 µM
O=C1N/C(=N\c2nccs2)S/C1=C\c1cccc(O)c1,,,16 µM,98%,,,,> 150 µM,35%,,Non-toxic,,33.7%,,,,,,,,
O=C1N/C(=N\c2nccs2)S/C1=C\c1cccc(Cl)c1Cl,56.2 µM,56.2 µM,10 µM,100%,56.2 µM,70.2 µM,28.1 µM,143 µM,41%,84.2 µM,Non-toxic,70.2 µM,45%,70.2 µM,56.2 µM,56.2 µM,70.2 µM,42.1 µM,56.2 µM,84.2 µM,MIC (Trichoderma viride [20]): 28.1 µM; MBC (Staphylococcus aureus [21]): 84.2 µM; MFC (Aspergillus niger [22]): 56.2 µM; MFC (Aspergillus fumigatus [23]): 70.2 µM; MIC (Aspergillus fumigatus [24]): 56.2 µM; MFC (Talaromyces funiculosus [25]): 56.2 µM; MIC (Penicillium ochrochloron [26]): 42.1 µM; MFC (Aspergillus flavus [27]): 56.2 µM; MIC (Talaromyces funiculosus [28]): 28.1 µM; MIC (Aspergillus niger [29]): 42.1 µM
O=C1N/C(=N\c2nccs2)S/C1=C\c1cccc(Br)c1,14.6 µM,25.6 µM,,2%,22 µM,7.3 µM,14.6 µM,> 150 µM,34%,25.6 µM,Non-toxic,29.2 µM,42.7%,25.6 µM,18.3 µM,25.6 µM,14.4 µM,22 µM,22 µM,18.3 µM,MIC (Trichoderma viride [20]): 18 µM; MBC (Staphylococcus aureus [21]): 14.4 µM; MFC (Aspergillus niger [22]): 25.6 µM; MFC (Aspergillus fumigatus [23]): 25.6 µM; MIC (Aspergillus fumigatus [24]): 18 µM; MFC (Talaromyces funiculosus [25]): 22 µM; MIC (Penicillium ochrochloron [26]): 18 µM; MFC (Aspergillus flavus [27]): 25.6 µM; MIC (Talaromyces funiculosus [28]): 18 µM; MIC (Aspergillus niger [29]): 18 µM
O=C1N/C(=N\c2nccs2)S/C1=C\c1cc(Br)ccc1O,68 µM,9 µM,65 µM,73%,34 µM,34 µM,17 µM,,inactive,68 µM,Non-toxic,34 µM,54.4%,137 µM,34 µM,34 µM,17 µM,34 µM,17 µM,34 µM,MIC (Trichoderma viride [20]): 8.5 µM; MBC (Staphylococcus aureus [21]): 68 µM; MFC (Aspergillus niger [22]): 68 µM; MFC (Aspergillus fumigatus [23]): 34 µM; MIC (Aspergillus fumigatus [24]): 17 µM; MFC (Talaromyces funiculosus [25]): 34 µM; MIC (Penicillium ochrochloron [26]): 17 µM; MFC (Aspergillus flavus [27]): 68 µM; MIC (Talaromyces funiculosus [28]): 17 µM; MIC (Aspergillus niger [29]): 34 µM
Cc1ccc(/C=C2\S/C(=N/c3nccs3)NC2=O)cc1,33 µM,16.5 µM,51 µM,99%,66 µM,24.7 µM,16.5 µM,92 µM,67%,98.9 µM,Non-toxic,33 µM,47%,66 µM,66 µM,24.7 µM,66 µM,49.4 µM,49.4 µM,82.4 µM,MIC (Trichoderma viride [20]): 33 µM; MBC (Staphylococcus aureus [21]): 33 µM; MFC (Aspergillus niger [22]): 66 µM; MFC (Aspergillus fumigatus [23]): 66 µM; MIC (Aspergillus fumigatus [24]): 49.4 µM; MFC (Talaromyces funiculosus [25]): 66 µM; MIC (Penicillium ochrochloron [26]): 33 µM; MFC (Aspergillus flavus [27]): 66 µM; MIC (Talaromyces funiculosus [28]): 49.4 µM; MIC (Aspergillus niger [29]): 49.4 µM
O=C1N/C(=N\c2nccs2)S/C1=C\c1ccc(Cl)cc1Cl,21.1 µM,28.1 µM,32 µM,98%,56.2 µM,56.2 µM,28.1 µM,122 µM,54%,98.2 µM,Non-toxic,56.2 µM,9.9%,56.2 µM,84.2 µM,70.2 µM,70.2 µM,42.1 µM,42.1 µM,84.2 µM,MIC (Trichoderma viride [20]): 28.1 µM; MBC (Staphylococcus aureus [21]): 70.2 µM; MFC (Aspergillus niger [22]): 56.2 µM; MFC (Aspergillus fumigatus [23]): 56.2 µM; MIC (Aspergillus fumigatus [24]): 42.1 µM; MFC (Talaromyces funiculosus [25]): 56.2 µM; MIC (Penicillium ochrochloron [26]): 42.1 µM; MFC (Aspergillus flavus [27]): 56.2 µM; MIC (Talaromyces funiculosus [28]): 28.1 µM; MIC (Aspergillus niger [29]): 42.1 µM

# — ChEMBL document CHEMBL2311431, “Synthesis and biological evaluation of some 5-arylidene-2-(1,3-thiazol-2-ylimino)-1,3-thiazolidin-4-ones as dual anti-inflammatory/antimicrobial agents” (Bioorg Med Chem, 2013)
